This note sets out measurements from ChEMBL document CHEMBL5647682, “A selective PIKfyve inhibitor blocks PtdIns(3,5)P(2) production and disrupts endomembrane transport and retroviral budding” (EMBO Rep, 2008).

pEC50, pIC50: −log10 of the molar value. Calls of active or inactive are those of the source. The rule behind the calls is not given here.

For assay [1], the target named is 1-phosphatidylinositol 3-phosphate 5-kinase FAB1 (Saccharomyces cerevisiae (strain ATCC 204508 / S288c) (Baker's yeast), UniProt P34756). In words: Inhibition of Saccharomyces cerevisiae GST-tagged Fab1 incubated for 15 mins in presence of ATP.
Assay [2] deals with NIH3T3. The following applies: Mus musculus, dose 800.0 nM.
Assay [3] concerns NIH3T3. Nature of the assay: Induction of EGF localization in mouse NIH3T3 cells at 800 nM preincubated for 2 hrs followed by EGF stimulation and measured after 60 mins. The following applies: time 3.0 hrs. Format: functional, cell-based.
The test system of assay [4] is NIH3T3. In words: Induction of EEA1 localization in lumenal vesicles of mouse NIH3T3 cells at 800 nM incubated for 2 hrs. The class given is functional, cell-based. An outline of the steps: (§1)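 NIH3T3 cells on coverslips, untreated or given 800 nM compound for 2 h. Fixed in 4% paraformaldehyde, permeabilized in 0.2% Triton X-100, blocked in 2% BSA, then anti-EEA1 staining. Confocal single 0.4 μm optical sections, with phase image merged onto the fluorescence image.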

Assay [5] is described as follows: Effect on PtdIns3P production in [32p]pi labelled serum stimulated mouse NIH3T3 cells at 800 nM (reference value: 7685 +/- 307). Format: functional. The essentials: (§2)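 Sub-confluent NIH3T3 cells in 6 cm dishes, moved to phosphate-free medium and labelled with 0.3 mCi/ml 32Pi for 1 h, then treated with or without inhibitor for 20 min. Lysis in ice-cold 1 M HCl, scraping, lipid extraction and HPLC analysis of labelled phosphoinositides.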

In assay [6] the test system is COS-7. Nature of the assay: Induction of EGF localization in african green monkey COS7 cells at 800 nM preincubated for 2 hrs followed by EGF stimulation and measured after 60 mins. Format: functional, cell-based. The following applies: Chlorocebus aethiops, time 3.0 hrs.
Assay [7] has as its system NIH3T3. Nature of the assay: Induction of EEA1 localization in vesicular structures of mouse NIH3T3 cells at 800 nM incubated for 2 hrs. Format: functional, cell-based. The essentials: as §1
Assay [8] has as its system COS-7. In words: Induction of swollen vesicle phenotype in african green monkey COS-7 cells at 800 nM incubated for 120 mins by time-lapse analysis. Format: functional, cell-based. The following applies: Chlorocebus aethiops.
The test system of assay [9] is NIH3T3. Nature of the assay: Inhibition of PKB phosphorylation at Ser473 residue in mouse NIH3T3 cells at 800 nM under serum starved condition. The class given is cell-based. An outline of the steps:
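NIH3T3 cells, 200,000 per well, grown in DMEM/10% donor calf serum, then held 18 h in 0.1% DCS. Pretreated 15 min with vehicle (DMSO), 800 nM inhibitor, 20 nM rapamycin or 10 μM LY294002, then left unstimulated or stimulated 15 min with 10% DCS. Lysates run on 10% SDS-PAGE, PVDF immunoblot with specific antibodies.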

In assay [10] the test system is NIH3T3. In words: Inhibition of cell growth in mouse NIH3T3 cells after 7 days. The class given is functional. The following applies: time 7 day.
Assay [11] relates to NIH3T3. Nature of the assay: Induction of swollen vesicle phenotype in mouse NIH3T3 cells incubated for 120 mins by time-lapse analysis. The class given is functional, cell-based. To be noted: NIH3T3, 2 h. An outline of the steps:
(§3)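 Live imaging of NIH3T3 cells on glass-bottom dishes in phenol red-free DMEM/10% DCS at 37°C, 10% CO2. Cells given 800 nM compound and phase imaged for 120 min, frames every 10 s. Then washed, placed in drug-free medium and filmed a further 130 min.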

In assay [12] the target is Phosphatidylinositol 4,5-bisphosphate 3-kinase catalytic subunit alpha isoform (Homo sapiens, UniProt P42336). In words: Inhibition of GST-tagged Ptdlns3p P110alpha (unknown origin) expressed in baculovirus infected insect cells incubated for 15 mins in presence of ATP.
Assay [13] in a line: Effect on PtdIns4P production in [32p]pi labelled serum stimulated mouse NIH3T3 cells at 800 nM (reference value: 212147 +/- 5485). The class given is functional. An outline of the steps: as §2
For the next assay, the species on record is Homo sapiens. Nature of the assay: Inhibition of type 2 gamma PtdInsP (unknown origin) at 10 uM relative to control.
Assay [14] has as its system NIH3T3. Nature of the assay: Inhibition of autophagy in mouse NIH3T3 cells transfected with GFP-tagged LC3 assessed as accumulation of LC3 in enlarged vesicles at 800 nM after 2 hrs. Format: functional, cell-based. An outline of the steps:
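NIH3T3 cells transfected with GFP-LC3 (Lipofectamine 2000), examined 48 h post-transfection. Left untreated or treated 2 h with 800 nM compound, fixed in 4% paraformaldehyde, and GFP, phase and overlay images taken by confocal microscopy as 0.4 μm optical sections.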

The nature of assay [15]: Effect on PtdIns(3,4)P2 production in [32p]pi labelled serum stimulated mouse NIH3T3 cells at 800 nM (reference value: 1366 +/- 44). The class given is functional. An outline of the steps: as §2
The next assay relates to MCF-10A. Nature of the assay: Induction of swollen vesicle phenotype in human MCF-10A cells at 800 nM incubated for 120 mins by time-lapse analysis. The class given is functional, cell-based.
Assay [16] concerns NIH3T3. Nature of the assay: Induction of cell division in mouse NIH3T3 cells at 800 nM. Format: functional, cell-based.
The nature of assay [17]: Inhibition of Saccharomyces cerevisiae GST-tagged PIKfyve.
Assay [18] can be described thus: Effect on PtdIns(4,5)P2 production in [32p]pi labelled serum stimulated mouse NIH3T3 cells at 800 nM (reference value: 487335 +/- 641). The class given is functional. The essentials:
as §2

For assay [19], the system named is NIH3T3. In words: Induction of swollen vesicle phenotype in mouse NIH3T3 cells at 800 nM incubated for 120 mins by time-lapse analysis. Format: functional, cell-based. An outline of the steps: as §3
Assay [20] has as its system NIH3T3. In words: Induction of CI-MPR localization in perinuclear vesicle of mouse NIH-3T3 at 800 nM incubated for 2 hrs. Format: functional, cell-based.
In assay [21] the test system is NIH3T3. Nature of the assay: Reversal of swollen vesicle phenotype in mouse NIH3T3 cells expressing Fab1 assessed as reduction in number of swollen vesicles at 800 nM incubated for 2 hrs by phase contrast microscopic analysis. Set-up: scale not given: the % may be the effect or the level left. The class given is functional.
The nature of assay [22]: Effect on PtdIns(3,5)P2 production in [32p]pi labelled serum stimulated mouse NIH3T3 cells at 800 nM (reference value: 2219 +/- 71). The class given is functional. An outline of the steps: as §2
Assay [23] relates to NIH3T3. Nature of the assay: Reversal of swollen vesicle phenotype in mouse NIH3T3 cells expressing Fab1 assessed as reduction in size of swollen vesicles at 800 nM incubated for 2 hrs by phase contrast microscopic analysis. Format: functional, cell-based.
Assay [24] is described as follows: Inhibition of mouse type 1 alpha PtdInsP.
Assay [25] can be described thus: Selectivity ratio of IC50 for GST-tagged Ptdlns3p P110alpha (unknown origin) to IC50 for Saccharomyces cerevisiae GST-tagged PIKfyve.
The subject of another assay is MDCK. In words: Induction of swollen vesicle phenotype in MDCK cells at 800 nM incubated for 120 mins by time-lapse analysis. The class given is functional, cell-based. To be noted: Canis lupus familiaris.
The next assay relates to MEF. Nature of the assay: Induction of swollen vesicle phenotype in MEF cells at 800 nM incubated for 120 mins by time-lapse analysis. The class given is functional, cell-based. The following applies: Mus musculus.

Chain of 1-phosphatidylinositol 3-phosphate 5-kinase FAB1 (P34756 whole entry): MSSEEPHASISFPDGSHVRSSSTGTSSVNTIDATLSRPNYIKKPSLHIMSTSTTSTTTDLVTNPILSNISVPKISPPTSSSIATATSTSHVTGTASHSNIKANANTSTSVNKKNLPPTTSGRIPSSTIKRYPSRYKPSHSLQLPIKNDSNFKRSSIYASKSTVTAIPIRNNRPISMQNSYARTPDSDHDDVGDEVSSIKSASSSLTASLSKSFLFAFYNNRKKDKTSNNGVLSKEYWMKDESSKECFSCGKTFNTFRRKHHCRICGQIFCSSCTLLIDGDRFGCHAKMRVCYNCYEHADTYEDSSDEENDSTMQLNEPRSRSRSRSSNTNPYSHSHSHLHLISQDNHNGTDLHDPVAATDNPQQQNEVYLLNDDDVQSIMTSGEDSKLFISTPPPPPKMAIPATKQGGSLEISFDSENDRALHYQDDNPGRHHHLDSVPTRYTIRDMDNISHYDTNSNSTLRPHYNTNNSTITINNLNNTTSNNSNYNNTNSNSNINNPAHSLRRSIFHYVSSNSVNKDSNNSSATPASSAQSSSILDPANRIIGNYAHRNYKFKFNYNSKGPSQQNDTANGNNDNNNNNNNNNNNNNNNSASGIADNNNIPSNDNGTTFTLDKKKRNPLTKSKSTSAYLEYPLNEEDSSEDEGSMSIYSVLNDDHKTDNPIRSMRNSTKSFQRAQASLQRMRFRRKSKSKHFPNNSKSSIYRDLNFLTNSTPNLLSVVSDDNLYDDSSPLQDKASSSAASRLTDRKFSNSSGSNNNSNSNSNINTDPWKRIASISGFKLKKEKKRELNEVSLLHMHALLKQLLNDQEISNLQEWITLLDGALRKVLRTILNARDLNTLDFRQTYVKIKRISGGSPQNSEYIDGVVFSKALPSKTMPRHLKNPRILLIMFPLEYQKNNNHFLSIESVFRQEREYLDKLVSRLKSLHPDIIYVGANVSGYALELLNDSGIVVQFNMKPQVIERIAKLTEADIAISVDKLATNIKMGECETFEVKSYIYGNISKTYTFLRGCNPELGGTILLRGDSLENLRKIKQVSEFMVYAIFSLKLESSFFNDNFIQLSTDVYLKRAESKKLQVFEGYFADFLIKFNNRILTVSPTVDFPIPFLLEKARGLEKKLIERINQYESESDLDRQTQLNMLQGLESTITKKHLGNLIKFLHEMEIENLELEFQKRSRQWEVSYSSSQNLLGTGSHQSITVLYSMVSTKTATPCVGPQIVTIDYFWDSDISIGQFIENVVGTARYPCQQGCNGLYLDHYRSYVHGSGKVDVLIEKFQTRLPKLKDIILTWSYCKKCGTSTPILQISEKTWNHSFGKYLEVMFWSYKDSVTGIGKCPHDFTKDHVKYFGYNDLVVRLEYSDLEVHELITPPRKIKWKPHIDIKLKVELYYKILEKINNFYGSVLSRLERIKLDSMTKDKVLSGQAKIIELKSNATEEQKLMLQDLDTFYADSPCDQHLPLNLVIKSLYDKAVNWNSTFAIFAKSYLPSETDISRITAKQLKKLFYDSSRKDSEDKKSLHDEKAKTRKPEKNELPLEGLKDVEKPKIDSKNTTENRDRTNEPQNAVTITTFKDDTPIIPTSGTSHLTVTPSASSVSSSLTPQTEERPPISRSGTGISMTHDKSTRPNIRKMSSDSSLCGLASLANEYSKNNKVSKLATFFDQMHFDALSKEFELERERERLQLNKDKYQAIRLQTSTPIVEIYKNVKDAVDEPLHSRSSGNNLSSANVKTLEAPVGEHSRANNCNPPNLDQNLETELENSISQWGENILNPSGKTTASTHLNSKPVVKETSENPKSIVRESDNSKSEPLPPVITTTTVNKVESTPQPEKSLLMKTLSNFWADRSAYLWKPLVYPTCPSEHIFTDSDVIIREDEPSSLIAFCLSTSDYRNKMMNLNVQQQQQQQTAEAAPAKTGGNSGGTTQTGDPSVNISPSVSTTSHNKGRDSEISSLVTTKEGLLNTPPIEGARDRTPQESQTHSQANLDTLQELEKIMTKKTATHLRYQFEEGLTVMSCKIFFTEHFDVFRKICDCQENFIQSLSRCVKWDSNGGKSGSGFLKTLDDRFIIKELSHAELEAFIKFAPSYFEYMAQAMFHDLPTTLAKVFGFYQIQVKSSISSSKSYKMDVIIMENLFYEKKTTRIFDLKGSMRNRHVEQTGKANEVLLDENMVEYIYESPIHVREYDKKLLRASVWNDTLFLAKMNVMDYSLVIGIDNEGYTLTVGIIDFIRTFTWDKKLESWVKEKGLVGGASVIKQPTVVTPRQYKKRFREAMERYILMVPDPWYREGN
Chain of Phosphatidylinositol 4,5-bisphosphate 3-kinase catalytic subunit alpha isoform (P42336 whole entry, canonical isoform): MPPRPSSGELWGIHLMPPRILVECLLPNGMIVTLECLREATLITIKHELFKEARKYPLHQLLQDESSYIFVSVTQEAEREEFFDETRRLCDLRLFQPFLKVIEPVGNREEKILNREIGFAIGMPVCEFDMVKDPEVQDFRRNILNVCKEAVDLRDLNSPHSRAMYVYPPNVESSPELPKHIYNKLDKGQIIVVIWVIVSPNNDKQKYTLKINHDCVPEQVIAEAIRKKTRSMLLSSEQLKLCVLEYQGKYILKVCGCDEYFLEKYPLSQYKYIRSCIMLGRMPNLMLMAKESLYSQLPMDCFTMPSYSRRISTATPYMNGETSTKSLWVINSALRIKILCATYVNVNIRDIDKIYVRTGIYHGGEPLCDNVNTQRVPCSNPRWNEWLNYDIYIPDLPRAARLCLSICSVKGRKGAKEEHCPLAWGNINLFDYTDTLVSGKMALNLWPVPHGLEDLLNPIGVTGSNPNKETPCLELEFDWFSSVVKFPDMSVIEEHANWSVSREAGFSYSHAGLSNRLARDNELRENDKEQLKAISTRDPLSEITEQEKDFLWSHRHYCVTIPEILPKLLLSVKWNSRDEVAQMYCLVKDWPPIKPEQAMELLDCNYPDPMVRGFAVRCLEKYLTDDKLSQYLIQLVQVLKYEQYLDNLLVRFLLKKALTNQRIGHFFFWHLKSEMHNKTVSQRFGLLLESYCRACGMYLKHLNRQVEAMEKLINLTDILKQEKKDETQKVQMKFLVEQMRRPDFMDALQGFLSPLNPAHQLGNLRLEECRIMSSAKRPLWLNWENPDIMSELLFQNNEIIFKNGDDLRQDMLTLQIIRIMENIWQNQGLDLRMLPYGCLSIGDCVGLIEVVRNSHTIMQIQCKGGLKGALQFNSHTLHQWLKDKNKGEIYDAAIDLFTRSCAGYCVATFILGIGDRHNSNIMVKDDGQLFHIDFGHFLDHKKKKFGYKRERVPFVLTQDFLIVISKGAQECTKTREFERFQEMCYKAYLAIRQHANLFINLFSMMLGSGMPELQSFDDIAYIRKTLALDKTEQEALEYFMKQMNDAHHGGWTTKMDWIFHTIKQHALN

Turning to `Oc1cccc(-c2nc(N3CCOCC3)c3oc4ncccc4c3n2)c1` [PI-103], the pIC50 in assay [1] is less than 5.00. Also, in the assay with NIH3T3 [2], the inhibition entry is “Active”.
Turning to `Nc1ccc(C(=O)Nc2cccc(-c3nc(N4CCOCC4)c4oc5ncccc5c4n3)c2)cn1`, the outcome in the assay with NIH3T3 [3], with NIH3T3 [4], with COS-7 [6], with NIH3T3 [7], with COS-7 [8] and in the assay with NIH3T3 [14] was Active. For the same compound, the outcome in the assay on MCF-10A, in the assay on NIH3T3 [19], in the assay on NIH3T3 [20], in the assay on NIH3T3 [23], in the assay with MDCK and in the assay on MEF was Active. Besides, the Activity came out at 7476 in assay [5]; 194539 in [13]; 1319 in [15]; 393289 in assay [18]; 50% with NIH3T3 [21]; 465 in [22]. The inhibition entry in the assay with NIH3T3 [9] and in the assay filed under Homo sapiens was “inactive” in each case. Also, the “inhibition (INH)” value with NIH3T3 [10] was determined as 25%. In the assay with NIH3T3 [11], this compound gave a pEC50 of 6.40. In addition, the pIC50 was 5.48 in assay [12], 7.48 in [17], less than 5.70 in assay [24] and less than 5.30 in assay [1]. In the assay with NIH3T3 [16], the outcome was inactive. Also, the Ratio IC50 in [25] was found to be 100.

As a reminder, the pIC50 is the IC50 on a negative log10 scale, so that one unit is a factor of ten. A word on the pEC50: it is −log10 of the EC50, conventionally taken in molar units.
